Measurements published in ChEMBL document CHEMBL2040768, “Synthesis, antimicrobial and cytotoxic activities of sulfone linked bis heterocycles” (Eur J Med Chem, 2012).
The source made the active and inactive calls. The rule behind the calls is not given here.

How the values were obtained:
[1] = tested on: Klebsiella pneumoniae; test: Antibacterial activity against Klebsiella pneumoniae at 50 ug/ml after 24 hrs by agar well diffusion method; type: functional; details: for zone of inhibition at 50 µg/mL: read-out: DIZ
How it was run: (§1)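 Agar well diffusion. Nutrient plates swabbed with 24 h broth culture of the bacterium; 6 mm wells bored and loaded with DMSO solutions of compound (wells at 50 and 100 per well). Chloramphenicol positive control, DMSO negative control. Plates held 37 °C, 24 h; inhibition zone diameter (mm) measured, mean of duplicates.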

[2] = tested on: A549; test: Cytotoxicity against human A549 cells up to 0.2 mM after 72 hrs by MTT assay
[3] = tested on: Aspergillus niger; test: Antifungal activity against Aspergillus niger at 50 ug/ml after 48 hrs by agar well diffusion method; type: functional; details: for zone of inhibition at 50 µg/mL: read-out: DIZ
How it was run: (§2)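 Fungal agar well diffusion. Plates swabbed with fungal culture, 6 mm wells filled with DMSO solutions of compound (50 and 100 per well). Ketoconazole positive and DMSO negative controls. Plates incubated 28 °C for 48 h; zone of inhibition diameter (mm) read, average of duplicates.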

[4] = tested on: Bacillus subtilis; test: Antibacterial activity against Bacillus subtilis at 100 ug/ml after 24 hrs by agar well diffusion method; type: functional; details: for zone of inhibition at 100 µg/mL: read-out: DIZ; how it was run: as §1
[5] = tested on: Staphylococcus aureus; test: Antibacterial activity against Staphylococcus aureus at 50 ug/ml after 24 hrs by agar well diffusion method; type: functional; details: for zone of inhibition at 50 µg/mL: read-out: DIZ; how it was run: as §1
[6] = tested on: Aspergillus niger; test: Antifungal activity against Aspergillus niger at 100 ug/ml after 48 hrs by agar well diffusion method; type: functional; details: for zone of inhibition at 100 µg/mL: read-out: DIZ; how it was run: as §2
[7] = tested on: Penicillium chrysogenum; test: Antifungal activity against Penicillium chrysogenum at 50 ug/ml after 48 hrs by agar well diffusion method; type: functional; details: for zone of inhibition at 50 µg/mL: read-out: DIZ; how it was run: as §2
[8] = tested on: Klebsiella pneumoniae; test: Antibacterial activity against Klebsiella pneumoniae at 100 ug/ml after 24 hrs by agar well diffusion method; type: functional; details: for zone of inhibition at 100 µg/mL: read-out: DIZ; how it was run: as §1
[9] = tested on: Bacillus subtilis; test: Antibacterial activity against Bacillus subtilis at 50 ug/ml after 24 hrs by agar well diffusion method; type: functional; details: for zone of inhibition at 50 µg/mL: read-out: DIZ; how it was run: as §1
[10] = tested on: Staphylococcus aureus; test: Antibacterial activity against Staphylococcus aureus at 100 ug/ml after 24 hrs by agar well diffusion method; type: functional; details: for zone of inhibition at 100 µg/mL: read-out: DIZ; how it was run: as §1
[11] = tested on: Pseudomonas aeruginosa; test: Antibacterial activity against Pseudomonas aeruginosa at 100 ug/ml after 24 hrs by agar well diffusion method; type: functional; details: for zone of inhibition at 100 µg/mL: read-out: DIZ; how it was run: as §1
[12] = tested on: Penicillium chrysogenum; test: Antifungal activity against Penicillium chrysogenum at 100 ug/ml after 48 hrs by agar well diffusion method; type: functional; details: for zone of inhibition at 100 µg/mL: read-out: DIZ; how it was run: as §2
[13] = tested on: Pseudomonas aeruginosa; test: Antibacterial activity against Pseudomonas aeruginosa at 50 ug/ml after 24 hrs by agar well diffusion method; type: functional; details: for zone of inhibition at 50 µg/mL: read-out: DIZ; how it was run: as §1

SMILES	Activity [2]	zone of inhibition at 50 µg/mL [1] [mm]	zone of inhibition at 50 µg/mL [3] [mm]	zone of inhibition at 100 µg/mL [4] [mm]	zone of inhibition at 50 µg/mL [5] [mm]	zone of inhibition at 100 µg/mL [6] [mm]	zone of inhibition at 50 µg/mL [7] [mm]	zone of inhibition at 100 µg/mL [8] [mm]	zone of inhibition at 50 µg/mL [9] [mm]	zone of inhibition at 100 µg/mL [10] [mm]	zone of inhibition at 100 µg/mL [11] [mm]	zone of inhibition at 100 µg/mL [12] [mm]	zone of inhibition at 50 µg/mL [13] [mm]	also measured
Cc1ccc(NS(=O)(=O)Cc2nnc(CS(=O)(=O)c3c[nH]cc3S(=O)(=O)c3ccc(C)cc3)o2)cc1	inactive													diameter of the inhibition zone (DIZ) [1]: inactive; diameter of the inhibition zone (DIZ) [3]: inactive; diameter of the inhibition zone (DIZ) [4]: inactive; diameter of the inhibition zone (DIZ) [5]: inactive; diameter of the inhibition zone (DIZ) [6]: inactive; diameter of the inhibition zone (DIZ) [7]: inactive; diameter of the inhibition zone (DIZ) [8]: inactive; diameter of the inhibition zone (DIZ) [9]: inactive; diameter of the inhibition zone (DIZ) [10]: inactive; diameter of the inhibition zone (DIZ) [11]: inactive; diameter of the inhibition zone (DIZ) [12]: inactive; diameter of the inhibition zone (DIZ) [13]: inactive
Cc1ccc(NS(=O)(=O)Cc2nnc(CS(=O)(=O)c3c[nH]nc3S(=O)(=O)c3ccc(C)cc3)n2N)cc1	inactive	20	16	20	16	19	14	22	18	17	14	18	12	
Cc1ccc(NS(=O)(=O)Cc2nnc(CS(=O)(=O)C3CNN=C3S(=O)(=O)c3ccc(C)cc3)o2)cc1 (stereo unspecified)	inactive													diameter of the inhibition zone (DIZ) [1]: inactive; diameter of the inhibition zone (DIZ) [3]: inactive; diameter of the inhibition zone (DIZ) [4]: inactive; diameter of the inhibition zone (DIZ) [5]: inactive; diameter of the inhibition zone (DIZ) [6]: inactive; diameter of the inhibition zone (DIZ) [7]: inactive; diameter of the inhibition zone (DIZ) [8]: inactive; diameter of the inhibition zone (DIZ) [9]: inactive; diameter of the inhibition zone (DIZ) [10]: inactive; diameter of the inhibition zone (DIZ) [11]: inactive; diameter of the inhibition zone (DIZ) [12]: inactive; diameter of the inhibition zone (DIZ) [13]: inactive
Cc1ccc(NS(=O)(=O)Cc2nnc(CS(=O)(=O)C3CNN=C3S(=O)(=O)c3ccc(C)cc3)s2)cc1 (stereo unspecified)	inactive	16	11	16	11	14	13	18	14	13	13	16	11	
Nn1c(CS(=O)(=O)Nc2ccccc2)nnc1CS(=O)(=O)c1c[nH]nc1S(=O)(=O)c1ccccc1	inactive	24	19	23	19	23	20	26	19	21	17	23	15	
O=S(=O)(Cc1nnc(CS(=O)(=O)c2c[nH]nc2S(=O)(=O)c2ccccc2)s1)Nc1ccccc1	inactive	14	15	17	16	17	16	16	15	17	12	19	10	
O=S(=O)(/C=C/S(=O)(=O)c1ccc(Cl)cc1)Cc1nnc(CS(=O)(=O)Nc2ccc(Cl)cc2)s1	inactive	33	31	29	29	33	32	35	27	32	27	35	25	
